Source: ChEMBL document CHEMBL4402595, “Discovery of Orally Bioavailable Chromone Derivatives as Potent and Selective BRD4 Inhibitors: Scaffold Hopping, Optimization, and Pharmacological Evaluation” (J Med Chem, 2020)
Active and inactive are the calls of the source. The calls are words filed in the database; no cut-off is given here.

Experiments:
[1] = Oral bioavailability in Sprague-Dawley rat at 20 mg/kg measured after 2 to 26 hrs; format: ADME, organism-based; conditions: in vivo
Method in brief: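 Male Sprague-Dawley rats received a single dose either intravenously (10 mg/kg) or orally. Plasma concentration–time curves were followed after each route. Total clearance (CL) came from the i.v. arm, and oral bioavailability (F) was derived by comparing the p.o. and i.v. profiles.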

[2] = molecular target: Bromodomain-containing protein 2 (Homo sapiens, UniProt P25440); experiment: Binding affinity to recombinant BRD2 BD2 (unknown origin) incubated for 1 hr by TR-FRET assay
[3] = Aqueous solubility in water incubated at 25 degC for 24 hrs by HPLC analysis; format: physicochemical; conditions: buffer
Method in brief: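 Compound suspension was shaken at 25 °C for 24 h, then centrifuged and the supernatant filtered. Supernatant was quantified by C18 reverse-phase HPLC against a one-point calibration of a known concentration.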

Mus musculus [4] = experiment: (§1) Antiinflammatory activity in C57BL6/J mouse model of TLR3-induced acute airway inflammation assessed as inhibition of elevated IL6 gene expression in lung at 10 mg/kg, po pre-treated 1 day before poly(I:C) stimulation followed by compound re-dosing at 10 mg/kg, po before another poly(I:C) stimulation and measured after 1 day post last poly(I:C) stimulation; format: functional, organism-based
Method in brief: (§2)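 Male C57BL/6J mice, 12 weeks old, 5 per group, dosed 10 mg/kg one day before challenge and again immediately before intranasal poly(I:C) (300 μg in 50 μL PBS). Controls were vehicle alone and poly(I:C) alone. Lungs were taken 1 day later. Gene expression in lung tissue was measured by qRT-PCR, normalized to PPIA.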

[5] = molecular target: T1, Bromodomain-containing protein 4 (Homo sapiens, UniProt O60885); experiment: Inhibition of BRD4 in poly(I:C)-stimulated human SAECs assessed as reduction in H3K122Ac levels at 10 uM pre-incubated for 24 hrs before poly(I:C) stimulation for 4 hrs by immunofluorescence staining
Mus musculus [6] = experiment: as §1, with “elevated CIG5” for “elevated IL6”, “mg/kg, ip” for “mg/kg, po”; format: functional, organism-based; method in brief: as §2
Mus musculus [7] = experiment: Antiinflammatory activity in C57BL6/J mouse model of TLR3-induced acute airway inflammation assessed as inhibition of neutrophilic inflammation around small and medium-sized airways at 10 mg/kg, po pre-treated 1 day before poly(I:C) stimulation followed by compound re-dosing at 10 mg/kg, po before another poly(I:C) stimulation and measured after 1 day post last poly(I:C) stimulation by …; format: functional
[8] = molecular target: T1, Bromodomain-containing protein 4; experiment: Inhibition of BRD4 in poly(I:C)-stimulated human SAECs TLR3-inducible IL-6 gene expression at 10 uM pre-incubated for 24 hrs before poly(I:C) stimulation for 4 hrs by qRT-PCR analysis relative to control
Mus musculus [9] = experiment: as §1, with “KC” for “IL6”; format: functional, organism-based; method in brief: as §2
Mus musculus [10] = experiment: as §1, with “elevated KC” for “elevated IL6”, “mg/kg, ip” for “mg/kg, po”; format: functional, organism-based; method in brief: as §2
[11] = molecular target: T1, Bromodomain-containing protein 4; experiment: Inhibition of BRD4 in poly(I:C)-stimulated human SAECs TLR3-inducible CIG5 gene expression pre-incubated for 24 hrs before poly(I:C) stimulation for 4 hrs by qRT-PCR analysis
CYP3A4 = CYP3A4 (Homo sapiens, UniProt P08684); experiment: Inhibition of CYP3A4 (unknown origin) at 10 uM using testosterone substrate relative to control; format: ADME; conditions: probe testosterone
Method in brief: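 The CYP3A4 assay was run with midazolam or with testosterone as substrate.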

[12] = Clearance in human liver microsomes; format: ADME, Microsome
CYP2C8 = molecular target: T2, CYP2C8 (Homo sapiens, UniProt P10632); experiment: Inhibition of CYP2C8 (unknown origin) at 10 uM relative to control; format: ADME
T2 sequence (P10632 whole entry): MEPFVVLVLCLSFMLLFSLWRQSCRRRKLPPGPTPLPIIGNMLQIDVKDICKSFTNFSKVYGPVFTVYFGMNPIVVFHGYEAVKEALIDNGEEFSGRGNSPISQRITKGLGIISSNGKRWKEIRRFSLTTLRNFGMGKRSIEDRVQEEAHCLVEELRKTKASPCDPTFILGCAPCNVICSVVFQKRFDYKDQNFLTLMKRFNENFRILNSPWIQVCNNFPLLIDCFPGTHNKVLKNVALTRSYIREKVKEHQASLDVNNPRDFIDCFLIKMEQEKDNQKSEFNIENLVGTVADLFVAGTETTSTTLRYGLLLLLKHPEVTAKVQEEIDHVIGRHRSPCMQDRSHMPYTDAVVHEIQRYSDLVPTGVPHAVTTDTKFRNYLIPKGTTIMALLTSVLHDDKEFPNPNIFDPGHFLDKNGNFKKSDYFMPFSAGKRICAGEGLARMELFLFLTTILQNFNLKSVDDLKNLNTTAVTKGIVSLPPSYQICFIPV

[13] = Unbound fraction in human plasma at 2 uM; format: ADME, cell-free
CYP1A2 = molecular target: T3, CYP1A2 (Homo sapiens, UniProt P05177); experiment: Inhibition of CYP1A2 (unknown origin) at 10 uM relative to control; format: ADME
T3 sequence (P05177 whole entry): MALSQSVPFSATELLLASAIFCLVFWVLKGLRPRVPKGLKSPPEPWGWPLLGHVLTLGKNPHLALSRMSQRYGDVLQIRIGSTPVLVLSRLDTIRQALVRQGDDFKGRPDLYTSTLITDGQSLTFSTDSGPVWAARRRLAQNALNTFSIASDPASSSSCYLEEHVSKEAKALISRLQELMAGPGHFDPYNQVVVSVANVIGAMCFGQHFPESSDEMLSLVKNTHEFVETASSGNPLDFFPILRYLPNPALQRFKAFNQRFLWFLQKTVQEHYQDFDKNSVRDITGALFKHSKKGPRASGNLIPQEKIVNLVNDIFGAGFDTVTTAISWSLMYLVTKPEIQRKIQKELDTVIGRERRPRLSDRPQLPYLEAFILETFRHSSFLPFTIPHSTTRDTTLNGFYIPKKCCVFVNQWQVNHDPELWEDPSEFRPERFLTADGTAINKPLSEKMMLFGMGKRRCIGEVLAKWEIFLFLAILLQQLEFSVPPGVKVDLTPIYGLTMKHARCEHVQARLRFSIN

CYP2D6 = CYP2D6 (Homo sapiens, UniProt P10635); experiment: Inhibition of CYP2D6 (unknown origin) at 10 uM relative to control; format: ADME
[14] = Clearance in mouse liver microsomes; format: ADME, Microsome

Chain of Bromodomain-containing protein 2 (P25440 whole entry): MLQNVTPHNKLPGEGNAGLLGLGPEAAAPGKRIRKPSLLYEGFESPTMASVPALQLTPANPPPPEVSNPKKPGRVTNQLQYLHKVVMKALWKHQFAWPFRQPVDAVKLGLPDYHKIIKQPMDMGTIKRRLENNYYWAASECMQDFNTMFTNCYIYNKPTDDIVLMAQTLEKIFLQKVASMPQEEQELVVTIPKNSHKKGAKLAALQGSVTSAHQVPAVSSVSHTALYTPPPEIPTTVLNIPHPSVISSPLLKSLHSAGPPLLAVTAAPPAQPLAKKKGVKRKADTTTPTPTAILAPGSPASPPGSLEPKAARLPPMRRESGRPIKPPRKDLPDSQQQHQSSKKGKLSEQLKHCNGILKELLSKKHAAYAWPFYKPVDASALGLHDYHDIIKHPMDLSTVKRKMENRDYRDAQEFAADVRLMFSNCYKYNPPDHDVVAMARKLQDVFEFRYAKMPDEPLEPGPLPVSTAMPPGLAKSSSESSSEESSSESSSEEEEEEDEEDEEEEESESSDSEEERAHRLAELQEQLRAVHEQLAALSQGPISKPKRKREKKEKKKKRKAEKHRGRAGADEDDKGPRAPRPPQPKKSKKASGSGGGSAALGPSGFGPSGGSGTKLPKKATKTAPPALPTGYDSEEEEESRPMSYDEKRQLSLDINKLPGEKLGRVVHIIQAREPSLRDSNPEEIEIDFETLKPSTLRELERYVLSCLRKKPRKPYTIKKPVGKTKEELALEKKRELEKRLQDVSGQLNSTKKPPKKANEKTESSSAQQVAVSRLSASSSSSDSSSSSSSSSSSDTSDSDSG
Chain of CYP3A4 (P08684 whole entry): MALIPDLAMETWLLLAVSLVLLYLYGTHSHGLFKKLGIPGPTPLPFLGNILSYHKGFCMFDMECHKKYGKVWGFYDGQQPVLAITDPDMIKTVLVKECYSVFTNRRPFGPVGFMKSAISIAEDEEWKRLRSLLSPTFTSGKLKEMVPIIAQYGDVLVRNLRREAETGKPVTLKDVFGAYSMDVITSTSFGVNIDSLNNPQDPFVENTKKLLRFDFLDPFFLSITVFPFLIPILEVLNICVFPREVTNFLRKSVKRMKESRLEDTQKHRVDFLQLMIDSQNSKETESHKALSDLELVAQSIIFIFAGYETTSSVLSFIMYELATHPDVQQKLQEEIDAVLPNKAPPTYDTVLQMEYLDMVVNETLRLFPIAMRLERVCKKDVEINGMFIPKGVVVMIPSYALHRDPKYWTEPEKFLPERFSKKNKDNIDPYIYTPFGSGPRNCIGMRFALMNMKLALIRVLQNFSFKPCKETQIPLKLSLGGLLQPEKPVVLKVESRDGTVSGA
Chain of CYP2D6 (P10635 whole entry): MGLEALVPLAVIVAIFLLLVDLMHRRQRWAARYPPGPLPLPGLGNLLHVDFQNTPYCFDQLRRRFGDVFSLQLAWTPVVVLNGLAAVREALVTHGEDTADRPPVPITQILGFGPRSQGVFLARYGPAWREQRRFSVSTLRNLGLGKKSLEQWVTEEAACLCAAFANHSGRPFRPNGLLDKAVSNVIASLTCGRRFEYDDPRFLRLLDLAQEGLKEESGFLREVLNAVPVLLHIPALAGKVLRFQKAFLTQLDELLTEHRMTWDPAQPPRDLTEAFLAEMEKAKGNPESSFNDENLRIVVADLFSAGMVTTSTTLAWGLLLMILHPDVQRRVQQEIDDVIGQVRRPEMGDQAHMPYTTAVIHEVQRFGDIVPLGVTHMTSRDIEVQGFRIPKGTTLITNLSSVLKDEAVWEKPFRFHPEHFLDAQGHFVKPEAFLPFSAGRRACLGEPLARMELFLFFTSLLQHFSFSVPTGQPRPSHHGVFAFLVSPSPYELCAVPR

Row | SMILES | F [1] | IC50 [2] | solubility [3] | inhibition (Mus musculus [4]) | inhibition [5] | inhibition (Mus musculus [6]) | inhibition in vivo at 10 mg/kg (Mus musculus [7]) | inhibition [8] | inhibition (Mus musculus [9]) | inhibition (Mus musculus [10]) | IC50 [11] | inhibition at 10 µM (CYP3A4) | CLH [12] | inhibition at 10 µM (CYP2C8) | Fu [13] | inhibition at 10 µM (CYP1A2) | inhibition at 10 µM (CYP2D6) | CLH [14]
1 | COc1cc(OC)c2c(=O)cc(-c3cc(C)c(OC[C@H](O)CN4CCCCC4)c(C)c3)oc2c1 | 38.2% | 845 nM | > 50 mg/mL | Active | Active | Active | 100% | 100% | Active | Active | 520 nM |  |  |  |  |  |  | 
2 | COc1cc(OC)c2c(=O)cc(-c3cc(C)c(OC[C@H](O)CN4CCN(C)CC4)c(C)c3)oc2c1 | 35.3% |  | > 50 mg/mL | Active |  | Active | 100% |  | Active | Active |  | 8.2% | 5.6 µL/min/mg | 17% | 17% | 0% | 0% | 25 µL/min/mg
